Assay results reported in ChEMBL document CHEMBL5696442, “Discovery of type II inhibitors of TGFβ-activated kinase 1 (TAK1) and mitogen-activated protein kinase kinase kinase kinase 2 (MAP4K2)” (J Med Chem, 2015).
The source made the active and inactive calls. No cut-off for these calls is given here.

What was measured:
[1] = biological target: Proto-oncogene tyrosine-protein kinase Src (Homo sapiens, UniProt P12931); assay: Inhibition of SRC ACT labeling site in human Huh-7 cell lysate at 1 uM by KiNativ Profiling analysis relative to control; assay type: subcellular
[2] = biological target: Glycogen synthase kinase-3 alpha (Homo sapiens) (UniProt P49840); assay: Inhibition of GSK3A Lys2 labeling site in human Huh-7 cell lysate at 1 uM by KiNativ Profiling analysis relative to control; assay type: subcellular
Sequence of Glycogen synthase kinase-3 alpha (Homo sapiens) (P49840 2-483 limits assumed): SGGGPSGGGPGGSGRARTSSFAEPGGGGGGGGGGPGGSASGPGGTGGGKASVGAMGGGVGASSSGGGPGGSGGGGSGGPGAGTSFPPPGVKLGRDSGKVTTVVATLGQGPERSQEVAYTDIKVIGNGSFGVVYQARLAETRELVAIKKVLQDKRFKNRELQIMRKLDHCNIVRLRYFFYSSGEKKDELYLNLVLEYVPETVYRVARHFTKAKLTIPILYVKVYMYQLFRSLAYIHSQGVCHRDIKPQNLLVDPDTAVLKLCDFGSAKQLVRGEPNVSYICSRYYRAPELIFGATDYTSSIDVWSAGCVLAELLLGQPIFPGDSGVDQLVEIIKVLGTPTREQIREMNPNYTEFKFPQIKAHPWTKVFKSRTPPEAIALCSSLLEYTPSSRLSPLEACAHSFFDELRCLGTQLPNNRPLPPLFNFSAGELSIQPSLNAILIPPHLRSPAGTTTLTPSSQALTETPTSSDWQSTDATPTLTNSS

[3] = biological target: T1, Phosphatidylinositol 5-phosphate 4-kinase type-2 beta (Homo sapiens) (UniProt P78356); assay: Inhibition of PIP4K2B ATP labeling site harbouring TVKHGAGAEISTVNPEQYSK in human Huh-7 cell lysate at 1 uM by KiNativ Profiling analysis relative to control; assay type: subcellular
T1 sequence (whole entry): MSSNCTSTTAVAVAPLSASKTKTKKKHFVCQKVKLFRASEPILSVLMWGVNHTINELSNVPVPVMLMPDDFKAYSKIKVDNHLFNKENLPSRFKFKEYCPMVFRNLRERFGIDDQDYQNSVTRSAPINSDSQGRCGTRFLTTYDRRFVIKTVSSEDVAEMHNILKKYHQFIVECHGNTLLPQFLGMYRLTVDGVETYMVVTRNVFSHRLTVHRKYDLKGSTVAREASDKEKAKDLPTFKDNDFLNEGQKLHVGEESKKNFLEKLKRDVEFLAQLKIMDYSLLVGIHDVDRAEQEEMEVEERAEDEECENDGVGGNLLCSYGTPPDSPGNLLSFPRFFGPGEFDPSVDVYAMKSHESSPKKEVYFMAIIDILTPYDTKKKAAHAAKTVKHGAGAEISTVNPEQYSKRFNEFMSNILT

[4] = biological target: Rho-associated protein kinase 2 (Homo sapiens) (UniProt O75116); assay: Inhibition of ROCK2 Lys2 labeling site in human Huh-7 cell lysate at 1 uM by KiNativ Profiling analysis relative to control; assay type: subcellular
[5] = biological target: Atypical kinase COQ8B, mitochondrial (Homo sapiens) (UniProt Q96D53); assay: Inhibition of ADCK4 (unknown origin) at 10 uM by Ambit Kinomescan binding assay
[6] = biological target: Tyrosine-protein kinase CSK (Homo sapiens, UniProt P41240); assay: Inhibition of CSK (unknown origin) at 10 uM by Ambit Kinomescan binding assay relative to control
Sequence of Tyrosine-protein kinase CSK (P41240 2-450 limits assumed): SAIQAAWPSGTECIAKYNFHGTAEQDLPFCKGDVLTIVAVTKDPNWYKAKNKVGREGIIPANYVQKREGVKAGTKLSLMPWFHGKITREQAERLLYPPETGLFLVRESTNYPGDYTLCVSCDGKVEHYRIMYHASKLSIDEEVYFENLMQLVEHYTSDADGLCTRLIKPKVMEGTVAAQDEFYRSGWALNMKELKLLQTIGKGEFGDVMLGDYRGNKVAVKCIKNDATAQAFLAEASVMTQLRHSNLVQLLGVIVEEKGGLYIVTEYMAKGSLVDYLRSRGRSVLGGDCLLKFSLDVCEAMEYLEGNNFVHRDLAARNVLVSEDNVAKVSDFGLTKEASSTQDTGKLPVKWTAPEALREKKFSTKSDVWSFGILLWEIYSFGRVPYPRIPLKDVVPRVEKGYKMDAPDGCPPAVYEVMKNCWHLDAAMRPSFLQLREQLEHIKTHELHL

[7] = biological target: Serine/threonine-protein kinase MRCK gamma (Homo sapiens) (UniProt Q6DT37); assay: Inhibition of DMPK2 (unknown origin) at 10 uM by Ambit Kinomescan binding assay
[8] = biological target: Tyrosine-protein kinase FRK (Homo sapiens) (UniProt P42685); assay: Inhibition of FRK (unknown origin) at 10 uM by Ambit Kinomescan binding assay relative to control
[9] = biological target: Macrophage-stimulating protein receptor (Homo sapiens) (UniProt Q04912); assay: Inhibition of MST1R (unknown origin) at 10 uM by Ambit Kinomescan binding assay
Sequence of Macrophage-stimulating protein receptor (Homo sapiens) (Q04912 25-304 limits assumed): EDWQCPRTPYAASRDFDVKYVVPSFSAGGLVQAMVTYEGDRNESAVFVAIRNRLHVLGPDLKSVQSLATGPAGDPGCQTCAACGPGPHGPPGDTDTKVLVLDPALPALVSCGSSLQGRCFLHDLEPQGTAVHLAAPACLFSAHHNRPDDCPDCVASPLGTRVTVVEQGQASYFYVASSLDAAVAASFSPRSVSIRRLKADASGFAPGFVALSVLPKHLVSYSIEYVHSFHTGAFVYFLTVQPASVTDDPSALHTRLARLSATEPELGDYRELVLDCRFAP
Sequence of Macrophage-stimulating protein receptor (Homo sapiens) (Q04912 310-1400 limits assumed): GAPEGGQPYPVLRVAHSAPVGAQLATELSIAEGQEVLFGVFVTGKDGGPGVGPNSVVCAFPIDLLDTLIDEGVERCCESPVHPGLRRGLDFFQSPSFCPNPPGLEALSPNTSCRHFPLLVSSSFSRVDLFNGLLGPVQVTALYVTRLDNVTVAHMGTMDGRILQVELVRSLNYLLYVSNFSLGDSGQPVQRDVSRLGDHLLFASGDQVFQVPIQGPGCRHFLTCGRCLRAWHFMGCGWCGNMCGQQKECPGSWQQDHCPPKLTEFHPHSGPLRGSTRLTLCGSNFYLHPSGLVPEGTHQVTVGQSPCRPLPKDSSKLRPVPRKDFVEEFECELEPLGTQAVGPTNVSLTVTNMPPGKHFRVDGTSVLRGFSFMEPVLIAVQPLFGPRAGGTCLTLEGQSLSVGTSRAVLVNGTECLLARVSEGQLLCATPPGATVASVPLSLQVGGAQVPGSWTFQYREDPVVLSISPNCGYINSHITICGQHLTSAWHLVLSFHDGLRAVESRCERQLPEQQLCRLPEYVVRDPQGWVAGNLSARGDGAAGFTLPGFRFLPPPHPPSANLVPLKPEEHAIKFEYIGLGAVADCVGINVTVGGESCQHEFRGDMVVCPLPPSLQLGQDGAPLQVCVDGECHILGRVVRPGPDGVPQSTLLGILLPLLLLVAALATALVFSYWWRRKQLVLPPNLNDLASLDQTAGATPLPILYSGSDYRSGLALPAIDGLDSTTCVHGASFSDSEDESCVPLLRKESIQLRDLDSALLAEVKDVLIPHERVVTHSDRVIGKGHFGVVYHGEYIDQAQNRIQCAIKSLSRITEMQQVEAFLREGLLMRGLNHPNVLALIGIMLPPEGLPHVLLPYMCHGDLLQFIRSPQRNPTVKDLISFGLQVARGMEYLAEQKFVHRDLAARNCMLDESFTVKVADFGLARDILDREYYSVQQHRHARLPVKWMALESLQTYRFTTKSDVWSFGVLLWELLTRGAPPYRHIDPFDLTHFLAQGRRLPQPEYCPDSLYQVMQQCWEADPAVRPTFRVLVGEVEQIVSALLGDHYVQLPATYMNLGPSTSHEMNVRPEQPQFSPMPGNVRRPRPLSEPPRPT

[10] = biological target: SRSF protein kinase 2 (Homo sapiens) (UniProt P78362); assay: Inhibition of SRPK2 (unknown origin) at 10 uM by Ambit Kinomescan binding assay
[11] = biological target: T2, Scaffold protein ILK (Homo sapiens) (UniProt Q13418); assay: Inhibition of ILK Protein Kinase Domain in human A-375 cells at 0.5 uM by KiNativ Profiling analysis relative to control; assay type: cell-based
T2 sequence (whole entry): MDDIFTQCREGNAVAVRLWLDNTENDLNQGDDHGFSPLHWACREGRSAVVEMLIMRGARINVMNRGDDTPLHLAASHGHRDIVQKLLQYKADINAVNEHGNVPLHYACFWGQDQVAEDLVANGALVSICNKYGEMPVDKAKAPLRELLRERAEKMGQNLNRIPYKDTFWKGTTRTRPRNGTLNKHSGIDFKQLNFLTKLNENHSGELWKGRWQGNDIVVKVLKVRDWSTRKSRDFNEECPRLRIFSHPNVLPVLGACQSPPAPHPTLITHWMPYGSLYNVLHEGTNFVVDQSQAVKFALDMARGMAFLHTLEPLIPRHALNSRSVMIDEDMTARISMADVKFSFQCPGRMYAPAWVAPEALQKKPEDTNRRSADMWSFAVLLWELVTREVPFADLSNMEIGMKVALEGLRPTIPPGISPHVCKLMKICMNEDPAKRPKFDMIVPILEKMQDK

[12] = biological target: T3, Dual specificity mitogen-activated protein kinase kinase 4 (Homo sapiens) (UniProt P45985); assay: Inhibition of MAP2K4 K2 labeling site harbouring DIKPSNILLDR in human Huh-7 cells at 10 uM by KiNativ Profiling analysis relative to control; assay type: cell-based
T3 sequence (whole entry): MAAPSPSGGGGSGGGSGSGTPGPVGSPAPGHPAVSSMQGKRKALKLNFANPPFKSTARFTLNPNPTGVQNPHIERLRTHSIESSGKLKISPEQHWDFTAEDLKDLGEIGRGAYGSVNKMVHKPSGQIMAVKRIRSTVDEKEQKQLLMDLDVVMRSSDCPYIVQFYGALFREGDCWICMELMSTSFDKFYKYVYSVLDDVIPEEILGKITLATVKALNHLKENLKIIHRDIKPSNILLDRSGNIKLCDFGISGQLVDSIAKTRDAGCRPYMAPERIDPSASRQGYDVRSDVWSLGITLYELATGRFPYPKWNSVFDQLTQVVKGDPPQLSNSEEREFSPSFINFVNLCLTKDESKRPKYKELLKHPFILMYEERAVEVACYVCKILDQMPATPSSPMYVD

[13] = biological target: Focal adhesion kinase 1 (Homo sapiens) (UniProt Q05397); assay: Inhibition of FAK K1 labeling site in human Huh-7 cells at 1 uM by KiNativ Profiling analysis relative to control; assay type: cell-based
Sequence of Focal adhesion kinase 1 (Homo sapiens) (Q05397 2-1052 limits assumed): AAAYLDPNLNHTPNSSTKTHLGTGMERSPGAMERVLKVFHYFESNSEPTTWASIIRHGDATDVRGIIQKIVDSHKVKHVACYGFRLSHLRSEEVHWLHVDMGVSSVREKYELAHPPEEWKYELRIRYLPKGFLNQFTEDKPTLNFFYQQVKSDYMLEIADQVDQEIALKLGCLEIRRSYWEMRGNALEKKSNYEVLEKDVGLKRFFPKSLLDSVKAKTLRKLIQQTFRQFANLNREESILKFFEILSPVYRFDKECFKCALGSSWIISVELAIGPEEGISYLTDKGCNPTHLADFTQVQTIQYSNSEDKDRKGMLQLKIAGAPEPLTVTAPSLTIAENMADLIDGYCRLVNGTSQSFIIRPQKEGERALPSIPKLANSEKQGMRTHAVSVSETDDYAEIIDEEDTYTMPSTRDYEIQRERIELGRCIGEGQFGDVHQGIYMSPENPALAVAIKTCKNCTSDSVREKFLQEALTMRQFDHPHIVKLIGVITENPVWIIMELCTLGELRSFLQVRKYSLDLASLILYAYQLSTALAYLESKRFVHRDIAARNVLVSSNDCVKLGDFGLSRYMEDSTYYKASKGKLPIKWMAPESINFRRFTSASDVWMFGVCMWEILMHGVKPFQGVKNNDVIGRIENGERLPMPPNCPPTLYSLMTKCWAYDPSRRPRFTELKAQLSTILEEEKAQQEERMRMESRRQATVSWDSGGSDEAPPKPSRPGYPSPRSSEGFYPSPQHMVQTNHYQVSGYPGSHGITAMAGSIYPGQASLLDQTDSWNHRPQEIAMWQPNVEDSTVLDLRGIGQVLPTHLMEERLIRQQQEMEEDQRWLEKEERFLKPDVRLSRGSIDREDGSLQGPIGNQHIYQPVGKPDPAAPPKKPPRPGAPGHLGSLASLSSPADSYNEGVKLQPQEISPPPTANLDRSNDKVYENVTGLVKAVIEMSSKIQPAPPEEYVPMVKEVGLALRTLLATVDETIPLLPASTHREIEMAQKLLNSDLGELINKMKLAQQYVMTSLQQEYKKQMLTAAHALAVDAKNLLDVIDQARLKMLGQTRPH

[14] = biological target: Calcium/calmodulin-dependent protein kinase type II subunit gamma (Homo sapiens) (UniProt Q13555); assay: Inhibition of CaMK2g Lys1 labeling site harbouring KTSTQEYAAKIINTKK in human A-375 cells at 5 uM by KiNativ Profiling analysis relative to control; assay type: cell-based
Sequence of Calcium/calmodulin-dependent protein kinase type II subunit gamma (Homo sapiens) (Q13555 whole entry, the tested form may be a part): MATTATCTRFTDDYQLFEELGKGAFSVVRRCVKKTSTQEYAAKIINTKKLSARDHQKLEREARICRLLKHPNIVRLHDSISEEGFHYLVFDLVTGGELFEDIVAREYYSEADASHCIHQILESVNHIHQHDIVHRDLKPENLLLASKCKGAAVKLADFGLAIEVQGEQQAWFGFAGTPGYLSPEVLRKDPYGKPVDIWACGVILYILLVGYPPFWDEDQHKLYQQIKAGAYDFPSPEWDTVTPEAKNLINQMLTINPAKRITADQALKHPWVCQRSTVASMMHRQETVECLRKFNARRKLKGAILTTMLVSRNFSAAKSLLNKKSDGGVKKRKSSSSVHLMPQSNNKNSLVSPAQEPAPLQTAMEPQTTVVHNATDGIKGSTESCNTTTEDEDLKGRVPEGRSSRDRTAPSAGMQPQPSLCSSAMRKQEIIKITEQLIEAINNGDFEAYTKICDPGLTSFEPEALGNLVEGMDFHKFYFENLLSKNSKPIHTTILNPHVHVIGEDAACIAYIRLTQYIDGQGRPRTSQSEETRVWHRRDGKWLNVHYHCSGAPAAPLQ

[15] = biological target: Ribosomal protein S6 kinase alpha-3 (Homo sapiens) (UniProt P51812); assay: Inhibition of RSK2 domain1 Lys2 labeling site harbouring DLKPENILLDEEGHIK in human A-375 cells at 5 uM by KiNativ Profiling analysis relative to control; assay type: cell-based
Sequence of Ribosomal protein S6 kinase alpha-3 (Homo sapiens) (P51812 whole entry, the tested form may be a part): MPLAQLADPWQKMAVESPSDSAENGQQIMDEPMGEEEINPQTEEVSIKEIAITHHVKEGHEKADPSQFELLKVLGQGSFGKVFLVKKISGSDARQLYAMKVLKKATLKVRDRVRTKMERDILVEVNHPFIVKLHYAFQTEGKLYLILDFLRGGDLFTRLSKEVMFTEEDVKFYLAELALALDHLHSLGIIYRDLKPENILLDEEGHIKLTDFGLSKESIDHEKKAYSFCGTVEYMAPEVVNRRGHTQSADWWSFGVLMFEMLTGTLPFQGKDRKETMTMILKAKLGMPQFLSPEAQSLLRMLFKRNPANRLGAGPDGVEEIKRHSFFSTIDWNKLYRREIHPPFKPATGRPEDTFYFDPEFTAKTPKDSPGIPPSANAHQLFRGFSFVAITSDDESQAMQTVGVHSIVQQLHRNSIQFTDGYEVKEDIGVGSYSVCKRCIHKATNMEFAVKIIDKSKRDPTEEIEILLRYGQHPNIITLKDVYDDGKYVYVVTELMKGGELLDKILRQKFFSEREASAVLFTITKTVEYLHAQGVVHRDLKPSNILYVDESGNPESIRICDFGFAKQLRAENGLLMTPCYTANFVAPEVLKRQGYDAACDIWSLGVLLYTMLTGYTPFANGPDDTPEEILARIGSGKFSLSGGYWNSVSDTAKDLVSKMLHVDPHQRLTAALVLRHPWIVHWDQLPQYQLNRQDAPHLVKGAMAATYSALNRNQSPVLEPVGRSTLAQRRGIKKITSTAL
In short: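 Live A375 melanoma cells treated with compound at 5 or 0.5 μM, then lysed. Lysate kinases were labeled with a lysine-reactive ATP or ADP-biotin probe. Inhibition was read as protection of labeling sites from the probe.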

[16] = biological target: Phosphatidylinositol 4,5-bisphosphate 3-kinase catalytic subunit alpha isoform (Homo sapiens) (UniProt P42336); assay: Inhibition of PIK3CA ATP labeling site in human A-375 cells at 0.5 uM by KiNativ Profiling analysis relative to control; assay type: cell-based
[17] = biological target: Serine/threonine-protein kinase 24 (Homo sapiens) (UniProt Q9Y6E0); assay: Inhibition of MST3 ACT labeling site in human A-375 cells at 0.05 uM by KiNativ Profiling analysis relative to control; assay type: cell-based
[18] = biological target: Ribosomal protein S6 kinase alpha-1 (Homo sapiens) (UniProt Q15418); assay: Inhibition of RSK1 domain2 Lys2 labeling site in human A-375 cells at 0.05 uM by KiNativ Profiling analysis relative to control; assay type: cell-based

CNc1cc(Oc2cc(C(=O)Nc3cc(N4CCN(C)CC4)cc(C(F)(F)F)c3)ccc2C)ncn1
inhibition [1]: 22% | inhibition [2]: -5.8% | inhibition [3]: -5.4% | inhibition [4]: 2.7%

CCN1CCN(Cc2ccc(NC(=O)c3ccc(C)c(Oc4ccnc5[nH]ccc45)c3)cc2C(F)(F)F)CC1
inhibition [5]: inactive | inhibition [6]: 0.45% | inhibition [7]: inactive | inhibition [8]: 0.7% | inhibition [9]: inactive | inhibition [10]: inactive | inhibition [11]: 1.9% | inhibition [12]: -4.6% | inhibition [13]: 32%

CCN1CCN(Cc2ccc(NC(=O)c3ccc(C)c(/C=C/c4cnc5[nH]ccc5c4OC)c3)cc2C(F)(F)F)CC1
inhibition [14]: 11.4% | inhibition [15]: 16.5% | inhibition [16]: 34.5% | inhibition [17]: 13.5% | inhibition [18]: 4%
